In assay [1] the test system is MDA-MB-231. Description: Antiproliferative activity against ERalpha-negative human MDA-MB-231 cells at 3 uM after 6 days by WST-1 assay. Type of assay: functional, cell-based. A digest of the protocol: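 ERα-negative MDA-MB-231 breast cancer cells screened for proliferation with compound at 3 μM; WST-1 read-out at 450 nm after 6 days, relative to vehicle.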
Assay [2] has as its target T1, Estrogen receptor (Homo sapiens) (UniProt P03372).
T1 sequence (whole entry): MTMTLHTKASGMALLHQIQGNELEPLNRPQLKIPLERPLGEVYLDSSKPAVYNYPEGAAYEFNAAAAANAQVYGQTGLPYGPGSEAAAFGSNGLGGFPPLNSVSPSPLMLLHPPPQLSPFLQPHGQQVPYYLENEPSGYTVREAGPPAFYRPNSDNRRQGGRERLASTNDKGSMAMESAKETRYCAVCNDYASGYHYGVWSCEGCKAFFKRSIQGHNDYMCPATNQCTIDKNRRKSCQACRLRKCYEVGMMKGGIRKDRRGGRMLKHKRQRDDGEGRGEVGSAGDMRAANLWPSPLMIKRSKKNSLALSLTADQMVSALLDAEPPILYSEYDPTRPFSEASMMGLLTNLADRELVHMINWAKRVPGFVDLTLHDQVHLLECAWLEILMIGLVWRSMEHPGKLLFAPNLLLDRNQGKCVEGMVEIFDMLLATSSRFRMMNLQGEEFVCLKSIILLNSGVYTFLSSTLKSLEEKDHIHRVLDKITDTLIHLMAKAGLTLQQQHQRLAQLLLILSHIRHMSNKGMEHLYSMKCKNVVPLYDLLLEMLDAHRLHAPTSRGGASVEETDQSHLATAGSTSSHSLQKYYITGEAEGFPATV
As to the kind of experiment: Displacement of [3H]estradiol from full-length human ERalpha receptor by scintillation counting relative to estradiol. On the technique in general: Displacement assays read how much labelled ligand stays bound in the presence of the test substance.

Assay [3] deals with T1, Estrogen receptor (Homo sapiens). Description: Downregulation of ER-alpha levels in ER-positive human MCF-7 cells at 3 uM after 24 hrs by in-cell Western assay.
Assay [4] addresses T2, Estrogen receptor (Homo sapiens, UniProt P03372).
T2 sequence (P03372 whole entry): T1 sequence (whole entry)
As to the kind of experiment: Displacement of [3H]estradiol from full-length human ERalpha receptor by scintillation counting.

Assay [5] relates to MCF7. As to the kind of experiment: Antiproliferative activity against ER-positive human MCF7 cells at 3 uM after 6 days by WST-1 assay. The assay is classed as functional. The gist of the method: (§1)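 MCF-7 cells (ATCC), 6-day compound exposure; viability by WST-1 absorbance at 450 nm, expressed relative to vehicle-treated controls. Run in triplicate; 3 μM single-concentration screen values are averages of two to three independent experiments. Dose-response curves give IC50.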
On the technique in general: Formazan colour is commonly taken as a measure of viable cells.

Assay [6] has as its target T2, Estrogen receptor. Description: Downregulation of human ERalpha in human MCF-7 cells after 24 hrs by in-cell Western immunoassay method. The assay is classed as cell-based. A digest of the protocol: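 MCF-7 cells at 3000 cells/well treated 24 h (3 μM screen or dose-response); formaldehyde-fixed, Triton-permeabilized, stained with rabbit HC-20 anti-ERα overnight at 4 °C, IR secondary plus Cell Tag 700 normalization; in-cell Western imaging, ERα relative to vehicle, average of at least three independent experiments.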

The test system of assay [7] is MCF7. Description: Antiproliferative activity against ER-positive human MCF7 cells after 6 days by WST-1 assay. The settings on record: MCF7, 144 h. Type of assay: functional, cell-based. The gist of the method: as §1
Assay [8] has as its target T1, Estrogen receptor (Homo sapiens). As to the kind of experiment: Downregulation of human ERalpha in human MCF-7 cells at 3 x 10^-10 M after 24 hrs by Western blot method. The assay is classed as cell-based. The gist of the method: (§2)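 MCF-7 cells treated 24 h at 3 × 10−10, 3 × 10−8 or 3 × 10−6 M; whole-cell extracts with protease/phosphatase inhibitors, 10% SDS-PAGE, nitrocellulose, probed with anti-ERα F10 and β-actin; ERα given as percent of vehicle.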

Assay [9] has the same target. As to the kind of experiment: Downregulation of human ERalpha in human MCF-7 cells at 3 x 10^-8 M after 24 hrs by Western blot method. Type of assay: cell-based. The gist of the method:
as §2
For orientation: A western blot detects proteins with antibodies after separation by electrophoresis.

The target is the same in assay [10]. As to the kind of experiment: Downregulation of human ERalpha in human MCF-7 cells at 3 x 10^-6 M after 24 hrs by Western blot method. The assay is classed as cell-based. The gist of the method: as §2
Assay [11] addresses T2, Estrogen receptor. Description: Downregulation of ERalpha in human MCF-7 cells assessed as reduction of estradiol-induced GREB1 mRNA levels after 24 hrs by RT-PCR method. Type of assay: cell-based. A digest of the protocol: (§3)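 MCF-7 cells in full medium (5% FBS) with 3 × 10−10 M E2, treated 24 h across a concentration range; TRIzol RNA, reverse transcription, SYBR green qPCR for GREB1, PgR or pS2 normalized to 36B4, fold change versus vehicle; mean ± SD of at least two independent experiments in triplicate.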

The target of assay [12] is T2, Estrogen receptor. Description: Downregulation of ERalpha in human MCF-7 cells assessed as reduction of estradiol-induced PgR mRNA levels after 24 hrs by RT-PCR method. Type of assay: cell-based. The gist of the method: as §3
Assay [13] addresses T2, Estrogen receptor. As to the kind of experiment: Downregulation of ERalpha in human MCF-7 cells assessed as reduction of estradiol-induced pS2 mRNA levels after 24 hrs by RT-PCR method. The assay is classed as cell-based. A digest of the protocol:
as §3

In general, Ki refers to the equilibrium dissociation constant of an inhibitor or competing ligand from its target. A high value points to a looser hold on the target. What is called IC50 is the concentration at which inhibition is half-maximal.

The source made the active and inactive calls. The rule behind the calls is not given here.

With `CCC(=C(c1ccc(O)cc1)c1ccc(/C=C/C(=O)O)cc1)c1ccccc1`, the outcome in [1] was inactive.
Regarding `COC(=O)/C=C/c1ccc(C(=C2C3CC4CC(C3)CC2C4)c2ccc(O)cc2)cc1`, the outcome in assay [1] and in assay [3] was inactive. Further, the RBA in assay [2] amounted to 46%.
The compound `CCOC(=O)/C=C/c1ccc(C(=C2C3CC4CC(C3)CC2C4)c2ccc(O)cc2)cc1` had a Ki in [4] of 3.3 nM. The outcome in assay [1] and in assay [3] was inactive. The RBA in assay [2] amounted to 13%.
With `CCCCOC(=O)/C=C/c1ccc(C(=C2C3CC4CC(C3)CC2C4)c2ccc(O)cc2)cc1`, in [4], the Ki came out at 1.8 nM. The compound also registered an Activity in assay [5] of 40%. For the same compound, in assay [1], the outcome was inactive. In addition, the RBA in [2] worked out at 11%. In assay [3], the outcome was Active.
In the case of `CN(C)CCNC(=O)/C=C/c1ccc(C(=C2C3CC4CC(C3)CC2C4)c2ccc(O)cc2)cc1`, the inhibition constant (Ki) in assay [4] is 0.35 nM. Also, the outcome in assay [1] was inactive. Further, in assay [2], the RBA is 57%.
With `O=C(/C=C/c1ccc(C(=C2C3CC4CC(C3)CC2C4)c2ccc(O)cc2)cc1)NCC(F)(F)F`, in [4], the inhibition constant Ki came out at 1.33 nM. For the same compound, the outcome in assay [1] and in assay [3] was inactive. Also, the RBA in assay [2] is 15%.
As to `CCCCN(C)C(=O)/C=C/c1ccc(C(=C2C3CC4CC(C3)CC2C4)c2ccc(O)cc2)cc1`, the result in [5], in assay [1] and in assay [3] was inactive. The compound also displayed an RBA in assay [2] of 28%.
In assay [4], `CCCNS(=O)(=O)/C=C/c1ccc(C(=C2C3CC4CC(C3)CC2C4)c2ccc(O)cc2)cc1` came in with a Ki of 0.38 nM. Moreover, the result in assay [5] and in assay [3] was Active. Further, in assay [1], the result was inactive. The RBA in assay [2] is 52%.
Regarding `NCCCCNC(=O)/C=C/c1ccc(C(=C2C3CC4CC(C3)CC2C4)c2ccc(O)cc2)cc1`, the result in [1] was inactive. Further, in [3], the outcome was Active.
`O=C(/C=C/c1ccc(C(=C2C3CC4CC(C3)CC2C4)c2ccc(O)cc2)cc1)NCCO`: the Ki in assay [4] is 0.18 nM. The Activity in [5] is recorded as 24%. Also, in [1], the result was inactive. Besides, the IC50 was 5.6 nM in assay [6] and 2.4 nM in assay [7]. In [2], this compound yielded an RBA of 109%. In assay [3], the result was Active.
Consider `NC(=O)/C=C/c1ccc(C(=C2C3CC4CC(C3)CC2C4)c2ccc(O)cc2)cc1`, for which the Ki in assay [4] was found to be 0.27 nM. Also, the result in assay [1] and in [3] was inactive. This compound also returned an RBA in assay [2] of 71%.
For the compound `O=C(/C=C/c1ccc(C(=C2C3CC4CC(C3)CC2C4)c2ccc(O)cc2)cc1)NCCCCCO`, the Ki in assay [4] worked out at 0.65 nM. Further, the outcome in assay [5] was Active. Moreover, the outcome in [1] was inactive. Moreover, the RBA in assay [2] came to 31%.
`O=C(/C=C/c1ccc(C(=C2C3CC4CC(C3)CC2C4)c2ccc(O)cc2)cc1)OCCCCO`: the affinity in assay [4] corresponds to a Ki of 0.45 nM. In [1], the outcome was inactive. The RBA in assay [2] came to 44%. Also, in [3], the outcome was Active.
`O=C(/C=C/c1ccc(C(=C2C3CC4CC(C3)CC2C4)c2ccc(O)cc2)cc1)OCCO`: the result in assay [1] and in [3] was inactive. The compound also returned an RBA in [2] of 54%.
In assay [5], `O=C(/C=C/c1ccc(C(=C2C3CC4CC(C3)CC2C4)c2ccc(O)cc2)cc1)NCCCO` gave an Activity of 30%. The outcome in assay [1] was inactive. For the same compound, the IC50 in assay [6] came to 0.53 nM; in assay [11], 50 nM; in assay [12], 50 nM; in assay [13], 50 nM; in assay [7], 1.9 nM. Further, the result in [8], in assay [9] and in assay [10] was Active. Further, the RBA in assay [2] was 47%.
For `N#C/C=C/c1ccc(C(=C2C3CC4CC(C3)CC2C4)c2ccc(O)cc2)cc1`, the Ki in [4] amounted to 1.4 nM. Besides, the outcome in assay [5] and in assay [1] was inactive. The RBA in [2] is 14%. Also, the result in assay [3] was Active.
Take `O=C(/C=C/c1ccc(C(=C2C3CC4CC(C3)CC2C4)c2ccc(O)cc2)cc1)N(CCO)CCO`: the affinity in assay [4] corresponds to a Ki of 0.13 nM. Also, in assay [1], the result was inactive. Besides, the RBA in assay [2] was determined as 115%.
Consider `O=C(/C=C/c1ccc(C(=C2C3CC4CC(C3)CC2C4)c2ccc(O)cc2)cc1)OCCCO`, for which the result in assay [1] and in assay [3] was inactive. Moreover, the RBA in [2] came to 28%.
With `NCCCNC(=O)/C=C/c1ccc(C(=C2C3CC4CC(C3)CC2C4)c2ccc(O)cc2)cc1`, the outcome in assay [5] and in [3] was Active. Further, the result in assay [1] was inactive. The RBA in assay [2] was determined as 54%.
`CCCCCNC(=O)/C=C/c1ccc(C(=C2C3CC4CC(C3)CC2C4)c2ccc(O)cc2)cc1` showed an inhibitory constant (Ki) in assay [4] of 0.74 nM. Further, in assay [5], the outcome was Active. In assay [1], the outcome was inactive. In assay [2], this compound registered an RBA of 27%.
The compound `CCCCCC(=O)/C=C/c1ccc(C(=C2C3CC4CC(C3)CC2C4)c2ccc(O)cc2)cc1` had an inhibition constant (Ki) in assay [4] of 1.7 nM. For the same compound, in assay [1], the result was inactive. Also, the RBA in assay [2] is 12%.
As for `NCCNC(=O)/C=C/c1ccc(C(=C2C3CC4CC(C3)CC2C4)c2ccc(O)cc2)cc1`, in assay [4], the Ki came to 0.57 nM. The result in assay [5] and in [3] was Active. Further, the result in [1] was inactive. The compound also showed an RBA in assay [2] of 35%.
Turning to `CN(CCO)C(=O)/C=C/c1ccc(C(=C2C3CC4CC(C3)CC2C4)c2ccc(O)cc2)cc1`, the outcome in [1] was inactive.
For the compound `O=C(/C=C/c1ccc(C(=C2C3CC4CC(C3)CC2C4)c2ccc(O)cc2)cc1)NCCCCO`, in assay [4], the affinity, expressed as Ki, was 0.36 nM. In addition, in assay [5], the result was Active. Further, the result in assay [1] was inactive. The RBA in assay [2] amounted to 56%.
`CCCNC(=O)/C=C/c1ccc(C(=C2C3CC4CC(C3)CC2C4)c2ccc(O)cc2)cc1` yielded a Ki in [4] of 1.1 nM. The result in assay [5] was Active. Further, the outcome in assay [1] was inactive. The compound further had an RBA in [2] of 18%.
In the case of `CC(C)CCCCCOC(=O)/C=C/c1ccc(C(=C2C3CC4CC(C3)CC2C4)c2ccc(O)cc2)cc1`, affinity in assay [4] was put at a Ki of 7.1 nM. Moreover, the outcome in assay [1] was inactive. The RBA in assay [2] worked out at 2.8%. The outcome in assay [3] was Active.
On to `CCCCNC(=O)/C=C/c1ccc(C(=C2C3CC4CC(C3)CC2C4)c2ccc(O)cc2)cc1`, for which the outcome in assay [5] and in [3] was Active. Moreover, in [1], the outcome was inactive. This compound had an RBA in [2] of 28%.

(Values after ChEMBL document CHEMBL4011648, “Adamantyl Antiestrogens with Novel Side Chains Reveal a Spectrum of Activities in Suppressing Estrogen Receptor Mediated Activities in Breast Cancer Cells” (J Med Chem, 2017).)
